Data set [1] relates to Amaranthus retroflexus. As to the kind of experiment: Pre-emergence herbicidal activity against Amaranthus retroflexus at 1.5 kg/ha applied through spraying immediately after seed plantings. It counts as functional. In outline: (§1)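 Seeds sown in 6 cm diameter plastic boxes containing artificial mixed soil. Amaranthus retroflexus seed was reproduced outdoors and stored at room temperature. Alfalfa and rape seed came from a crop institute.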

Data set [2] relates to Brassica napus. Briefly: Post-emergence herbicidal activity against Brassica napus (oilseed rape) at 1.5 kg/ha applied through spraying after first true leaf expanded. It counts as functional. In outline:
as §1

In data set [3] the test system is Medicago sativa. Briefly: Post-emergence herbicidal activity against Medicago sativa (alfalfa) at 1.5 kg/ha applied through spraying after first true leaf expanded. It counts as functional. In outline: as §1
Data set [4] concerns Amaranthus retroflexus. Briefly: Post-emergence herbicidal activity against Amaranthus retroflexus at 1.5 kg/ha applied through spraying after first true leaf expanded. Format: functional. An outline of the steps:
as §1

In data set [5] the test system is Medicago sativa. Briefly: Pre-emergence herbicidal activity against Medicago sativa (alfalfa) at 1.5 kg/ha applied through spraying immediately after seed plantings. Format: functional. In outline: as §1
For data set [6], the system named is Brassica napus. Briefly: Pre-emergence herbicidal activity against Brassica napus (oilseed rape) at 1.5 kg/ha applied through spraying immediately after seed plantings. Format: functional. In outline:
as §1

For another data set, the system named is Zea mays. As to the kind of experiment: Phytotoxicity against Zea mays (maize) at 750 g/ha. It counts as organism-based. To be noted: in vivo.

`CCOCCOC(=O)/C(C#N)=C(/NCc1ccc(Cl)cc1)C(C)C`: the Activity with Amaranthus retroflexus [1] is 52.2%; in the data set on Brassica napus [2] it was 96.5%; with Medicago sativa [3] it was 28.1%; in the data set with Amaranthus retroflexus [4], 93.9%; in the data set with Medicago sativa [5], 0%; in the data set with Brassica napus [6] it was 0%.
Take `CCCOc1ccc(CN/C(C)=C(/C#N)C(=O)OCCOCC)cn1`: the Activity is on record as 23.4% in the data set on Amaranthus retroflexus [1]; 17% in the data set with Brassica napus [2]; 34.2% with Medicago sativa [3]; 31% in the data set on Amaranthus retroflexus [4]; “Non-toxic” with Zea mays; 17.8% in the data set on Medicago sativa [5]. In the data set with Brassica napus [6], this molecule returned an Activity of 0%.
Regarding `CCOCCOC(=O)/C(C#N)=C(/C)NCc1ccc(OC)nc1`, the Activity was 100% with Amaranthus retroflexus [1]; 69% in the data set on Brassica napus [2]; 64% in the data set with Medicago sativa [3]; 100% in the data set on Amaranthus retroflexus [4]; “Non-toxic” in the data set on Zea mays; 57.1% in the data set with Medicago sativa [5]. In the data set on Brassica napus [6], this molecule showed an Activity of 92.5%.
Take `CCOCCOC(=O)/C(C#N)=C\NCc1ccc(Cl)nc1`: the Activity is given as 12.2% with Amaranthus retroflexus [1]; 7.3% with Brassica napus [2]; 15.8% with Medicago sativa [3]; 18.3% in the data set on Amaranthus retroflexus [4]; “Non-toxic” with Zea mays; 14.8% in the data set with Medicago sativa [5]. In the data set on Brassica napus [6], this molecule yielded an Activity of 21.8%.
As for `CCCCOc1ccc(CN/C(=C(/C#N)C(=O)OCCOCC)C(C)C)cn1`, the Activity in the data set on Amaranthus retroflexus [1] is reported as 10.1%; in the data set on Brassica napus [2] it was 100%; in the data set on Medicago sativa [3], 41%; in the data set on Amaranthus retroflexus [4] it was 100%; in the data set on Zea mays, “Non-toxic”; in the data set on Medicago sativa [5], 0%. The molecule also registered an Activity in the data set with Brassica napus [6] of 6.3%.
Turning to `CCCOc1ccc(CN/C(=C(/C#N)C(=O)OCCOCC)C(C)C)cn1`, the Activity with Amaranthus retroflexus [1] is 30.4%; with Brassica napus [2], 100%; in the data set on Medicago sativa [3], 75.9%; in the data set on Amaranthus retroflexus [4], 100%; in the data set on Zea mays, “Non-toxic”; in the data set with Medicago sativa [5], 14.8%. This molecule also showed an Activity in the data set with Brassica napus [6] of 30.7%.
Turning to `CCOCCOC(=O)/C(C#N)=C(\NCc1ccc(OCC)nc1)C(C)C`, the Activity is given as 50.7% in the data set with Amaranthus retroflexus [1]; 100% with Brassica napus [2]; 45.8% with Medicago sativa [3]; 100% with Amaranthus retroflexus [4]; “Non-toxic” in the data set with Zea mays; 10.1% in the data set on Medicago sativa [5]. In the data set on Brassica napus [6], the Activity came to 54.8%.
`CCOCCOC(=O)/C(C#N)=C(\NCc1ccc(OC)nc1)C(C)C`: the Activity in the data set with Amaranthus retroflexus [1] was 71%; with Brassica napus [2], 100%; in the data set with Medicago sativa [3], 53%; in the data set with Amaranthus retroflexus [4] it was 100%; in the data set with Zea mays it was “Non-toxic”; with Medicago sativa [5] it was 32.9%. For the same molecule, the Activity in the data set on Brassica napus [6] was found to be 100%.
With `CCOc1ccc(CN/C(SC)=C(\C#N)C(=O)OCCOC)cn1`, the Activity with Amaranthus retroflexus [1] was 31.3%; in the data set with Brassica napus [2] it was 84.5%; in the data set on Medicago sativa [3] it was 55.3%; with Amaranthus retroflexus [4], 70%; with Zea mays, “Non-toxic”; in the data set with Medicago sativa [5], 0%. Moreover, the Activity in the data set on Brassica napus [6] came out at 5.1%.
For `COCCOC(=O)/C(C#N)=C(/NCc1ccc(OC)nc1)SC`, the Activity in the data set on Amaranthus retroflexus [1] was 50%; in the data set on Brassica napus [2], 90.1%; in the data set on Medicago sativa [3] it was 72.3%; in the data set with Amaranthus retroflexus [4], 90%; with Zea mays, “Non-toxic”; in the data set with Medicago sativa [5] it was 10%. Moreover, the Activity in the data set on Brassica napus [6] stood at 48.8%.
`COCCOC(=O)/C(C#N)=C(/NCc1cccnc1)SC`: the Activity is 0% with Amaranthus retroflexus [1]; 6.4% in the data set on Brassica napus [2]; 15.9% in the data set with Medicago sativa [3]; 0% in the data set on Amaranthus retroflexus [4]; “Non-toxic” in the data set with Zea mays; 0% with Medicago sativa [5]. This molecule registered an Activity in the data set on Brassica napus [6] of 9.1%.

Source of the values: ChEMBL document CHEMBL3046628, “Synthesis and herbicidal activity of 2-cyano-3-substituted-pyridinemethylaminoacrylates” (J Agric Food Chem, 2003).
